Data set [1] addresses Voltage-gated inwardly rectifying potassium channel KCNH2 (Homo sapiens, UniProt Q12809). The data set can be described thus: Inhibition of human ERG at 10 to 100 uM. The note with it: dose 10-100 µM.
The nature of data set [2]: Drug metabolism in rat hepatocytes assessed as glucuronidation by LC-MS/MS analysis. In kind it is ADME, cell-based, Hepatocyte.
Data set [3] is described as follows: Solubility of the compound in FaSSIF. In kind it is physicochemical.
Another data set deals with Rattus norvegicus. Description: Hypoglycemic activity in Zucker fatty diabetes mellitus rat model assessed as increase in insulin levels in plasma at 0.03 to 1 mg/kg, po administered for 21 days and measured at 10 to 60 mins post glucose challenge on day 1 by OGTT. The note with it: dose 0.03-1 mg/kg, time 21.0 day. In kind it is functional, organism-based.
For the next data set, the target named is T1, RXR alpha/PPAR gamma (Homo sapiens, UniProt P19793+P37231).
T1 sequence (P37231 whole entry): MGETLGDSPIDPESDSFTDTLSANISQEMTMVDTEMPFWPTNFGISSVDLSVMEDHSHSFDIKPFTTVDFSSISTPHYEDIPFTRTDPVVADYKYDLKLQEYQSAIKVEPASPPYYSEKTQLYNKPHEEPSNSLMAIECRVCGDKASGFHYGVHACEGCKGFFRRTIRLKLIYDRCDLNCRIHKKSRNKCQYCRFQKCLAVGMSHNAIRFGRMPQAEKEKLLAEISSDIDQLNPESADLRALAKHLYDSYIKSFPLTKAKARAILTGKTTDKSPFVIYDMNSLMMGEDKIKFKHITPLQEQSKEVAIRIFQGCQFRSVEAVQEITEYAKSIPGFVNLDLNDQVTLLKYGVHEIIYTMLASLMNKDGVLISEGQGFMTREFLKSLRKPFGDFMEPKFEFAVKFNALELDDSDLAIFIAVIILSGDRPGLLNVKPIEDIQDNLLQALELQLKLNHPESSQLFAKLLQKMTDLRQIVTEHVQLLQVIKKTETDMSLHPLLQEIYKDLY
T1 sequence (P19793 whole entry): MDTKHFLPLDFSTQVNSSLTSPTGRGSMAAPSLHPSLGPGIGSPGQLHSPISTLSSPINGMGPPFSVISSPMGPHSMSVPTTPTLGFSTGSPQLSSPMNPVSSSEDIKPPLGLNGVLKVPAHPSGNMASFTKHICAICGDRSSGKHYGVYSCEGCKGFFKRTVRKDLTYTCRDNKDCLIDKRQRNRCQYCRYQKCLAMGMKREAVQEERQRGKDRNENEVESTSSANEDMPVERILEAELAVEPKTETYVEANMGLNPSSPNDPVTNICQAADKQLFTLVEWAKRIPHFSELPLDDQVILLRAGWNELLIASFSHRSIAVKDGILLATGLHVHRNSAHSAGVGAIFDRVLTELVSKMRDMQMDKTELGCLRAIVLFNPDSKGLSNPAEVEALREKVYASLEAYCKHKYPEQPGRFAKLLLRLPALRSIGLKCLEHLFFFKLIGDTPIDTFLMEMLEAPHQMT
Description: Agonist activity at human CMV-fused […]/RXRalpha (unknown origin) expressed in African green monkey CV1 cells transfected with luciferase plasmid measured after 24 hrs by luciferase reporter gene assay. In kind it is cell-based, CV-1. Summed up: (§1)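 CV1 cells were transfected, in DMEM with 5% charcoal-stripped FBS, with CMV-driven full PPARγ and RXRα plus a 2×PPRE TK-promoter luciferase reporter. After overnight growth, cells were replated at 15000/well for 4 h, then treated with 0.17 nM–10 μM in half-log dilutions for 24 h. Lysate luminescence was expressed as % of the maximum from 10 μM reference PPARγ agonist and fit to a 4-parameter logistic.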

Data set [4] in a line: Clearance in mouse liver microsomes by LC-MS/MS analysis. In kind it is ADME, Microsome. A general note: Microsomes from liver hold many membrane-bound enzymes, among them those of drug oxidation.
Data set [5] concerns the target T2, Peroxisome proliferator-activated receptor alpha (Homo sapiens, UniProt Q07869).
T2 sequence (Q07869 whole entry): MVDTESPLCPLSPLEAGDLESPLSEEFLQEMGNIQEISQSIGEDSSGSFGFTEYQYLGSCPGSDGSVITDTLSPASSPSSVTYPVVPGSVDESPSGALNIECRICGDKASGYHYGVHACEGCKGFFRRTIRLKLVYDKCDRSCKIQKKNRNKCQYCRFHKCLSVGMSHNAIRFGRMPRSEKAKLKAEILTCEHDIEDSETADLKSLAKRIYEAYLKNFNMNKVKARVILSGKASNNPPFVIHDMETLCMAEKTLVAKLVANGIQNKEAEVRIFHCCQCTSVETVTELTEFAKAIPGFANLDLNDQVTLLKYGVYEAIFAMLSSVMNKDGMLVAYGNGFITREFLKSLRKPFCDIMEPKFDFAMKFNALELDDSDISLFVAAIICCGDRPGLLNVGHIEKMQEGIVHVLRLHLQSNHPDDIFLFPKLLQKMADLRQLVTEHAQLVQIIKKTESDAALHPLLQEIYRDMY
Description: Agonist activity at human Gal4-fused PPARalpha LBD expressed in African green monkey CV1 cells cotransfected with pRL-SV40 plasmid measured after 24 hrs by luciferase reporter gene assay. The class given is cell-based, CV-1. Summed up: (§2)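 CV1 African green monkey kidney cells were cotransfected, in DMEM with 5% charcoal-stripped FBS, with two plasmids: an SV40-driven Gal4 DBD–PPARα or PPARδ LBD hybrid, and a 5×Gal4-element firefly luciferase reporter. Cells were replated at 15000/well for 4 h, then exposed to 0.17 nM–10 μM in half-log steps for 24 h. Luciferase was read, normalized to maximum from 10 μM reference agonist, and fit by a 4-parameter model.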
Background: A reporter such as luciferase makes a cellular process visible.

Data set [6] in a line: Drug metabolism in mouse hepatocytes assessed as glucuronidation by LC-MS/MS analysis. The class given is ADME, cell-based, Hepatocyte.
In data set [7] the target is T3, Peroxisome proliferator-activated receptor delta (Homo sapiens) (UniProt Q03181).
T3 sequence (whole entry): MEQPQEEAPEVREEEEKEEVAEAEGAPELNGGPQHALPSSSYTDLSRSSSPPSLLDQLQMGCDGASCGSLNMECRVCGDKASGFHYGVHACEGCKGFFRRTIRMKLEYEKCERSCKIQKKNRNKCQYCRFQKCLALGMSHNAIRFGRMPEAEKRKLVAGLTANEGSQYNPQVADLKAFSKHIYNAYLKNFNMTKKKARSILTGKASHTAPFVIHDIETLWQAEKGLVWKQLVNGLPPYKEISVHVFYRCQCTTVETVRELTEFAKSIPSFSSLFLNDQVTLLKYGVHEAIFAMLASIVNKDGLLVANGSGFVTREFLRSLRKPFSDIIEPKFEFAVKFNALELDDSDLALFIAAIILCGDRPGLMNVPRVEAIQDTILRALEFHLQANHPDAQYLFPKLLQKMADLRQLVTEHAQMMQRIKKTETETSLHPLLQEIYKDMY
The data set can be described thus: Agonist activity at human Gal4-fused PPARdelta LBD expressed in African green monkey CV1 cells cotransfected with pRL-SV40 plasmid assessed as maximum efficacy measured after 24 hrs by luciferase reporter gene assay relative to control. The class given is cell-based. As to conditions: CV-1. Summed up: as §2

The target of data set [8] is RXR alpha/PPAR gamma (Homo sapiens) (UniProt P37231+P19793). The data set can be described thus: Agonist activity at human CMV-fused PPARgamma […]/RXRalpha (unknown origin) expressed in African green monkey CV1 cells transfected with luciferase plasmid assessed as maximum efficacy measured after 24 hrs by luciferase reporter gene assay relative to control. The class given is cell-based. The note with it: CV-1. The procedure, abridged: as §1

The nature of data set [9]: Drug metabolism in dog hepatocytes assessed as glucuronidation by LC-MS/MS analysis. In kind it is ADME, cell-based, Canis lupus familiaris, Hepatocyte.

SMILES strings stand for the structures. Converted amounts (≈) assume the structure as drawn. The source made the active and inactive calls. No cut-off for these calls is given here.

Results on four compounds are retold here after ChEMBL document CHEMBL4765234 (J Med Chem, 2016).

Chain of Voltage-gated inwardly rectifying potassium channel KCNH2 (Q12809 whole entry): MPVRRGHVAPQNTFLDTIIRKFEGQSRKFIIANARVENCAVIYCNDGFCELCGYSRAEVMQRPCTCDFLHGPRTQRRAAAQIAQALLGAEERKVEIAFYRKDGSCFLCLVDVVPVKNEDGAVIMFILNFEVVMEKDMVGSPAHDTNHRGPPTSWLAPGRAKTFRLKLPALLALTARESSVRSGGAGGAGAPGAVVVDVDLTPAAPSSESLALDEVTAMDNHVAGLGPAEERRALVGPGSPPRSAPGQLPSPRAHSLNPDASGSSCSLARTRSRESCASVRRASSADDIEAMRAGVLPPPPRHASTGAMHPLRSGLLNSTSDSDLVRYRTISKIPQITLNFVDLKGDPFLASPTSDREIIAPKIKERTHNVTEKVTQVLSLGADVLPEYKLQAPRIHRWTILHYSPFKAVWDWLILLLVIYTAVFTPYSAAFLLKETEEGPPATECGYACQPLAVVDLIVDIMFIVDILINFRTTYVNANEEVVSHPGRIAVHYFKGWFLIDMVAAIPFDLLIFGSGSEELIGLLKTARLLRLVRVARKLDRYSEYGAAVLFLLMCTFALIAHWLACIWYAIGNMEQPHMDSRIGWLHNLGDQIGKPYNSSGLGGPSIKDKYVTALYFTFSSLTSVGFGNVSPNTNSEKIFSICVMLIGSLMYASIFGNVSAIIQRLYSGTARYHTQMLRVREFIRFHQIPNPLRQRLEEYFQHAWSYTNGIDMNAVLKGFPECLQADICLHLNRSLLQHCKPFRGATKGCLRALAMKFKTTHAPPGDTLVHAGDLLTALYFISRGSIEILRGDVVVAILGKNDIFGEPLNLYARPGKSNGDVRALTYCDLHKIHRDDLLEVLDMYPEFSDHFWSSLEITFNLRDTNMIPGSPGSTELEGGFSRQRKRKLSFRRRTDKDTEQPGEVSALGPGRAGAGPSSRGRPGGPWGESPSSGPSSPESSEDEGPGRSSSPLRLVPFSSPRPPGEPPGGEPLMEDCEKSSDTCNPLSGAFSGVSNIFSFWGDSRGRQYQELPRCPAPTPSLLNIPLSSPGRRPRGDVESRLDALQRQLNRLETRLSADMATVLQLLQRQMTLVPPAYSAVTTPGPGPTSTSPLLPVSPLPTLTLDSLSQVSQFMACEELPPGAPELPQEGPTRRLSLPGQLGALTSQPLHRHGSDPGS

By solubility is commonly meant the concentration that dissolves in the medium under given conditions. A word on the EC50: it is the concentration that produces a half-maximal response. In the case of `CC#C[C@@H](CC(=O)O)c1ccc(OCc2ccc(CN3CCC4(C=Cc5ccccc54)CC3)cc2)cc1` [LY2881835], the “inhibition (INH)” value in [1] is “Not Active”. For the same compound, the Drug metabolism entry in [2], in data set [6] and in data set [9] was “Metabolite_Detected” in each case. The compound further had a solubility in [3] of 7 µg/mL (≈ 14.2 µM). The result in the data set on Rattus norvegicus was Active. The EC50 (at RXR alpha/PPAR gamma; in data set [5]) was greater than 10 µM in each case. The same compound came in with a CLH in data set [4] of 0.131 h⁻¹. Moreover, the Emax in data set [7] was found to be 5%; in [8], 7%.
As for `CC#C[C@@H](CC(=O)O)c1ccc(OCc2ccc(CN3CCCc4cccc(OC)c43)s2)cc1`, the “inhibition (INH)” value in [1] was “Not Active”. Also, the Drug metabolism entry in data set [2], in data set [6] and in data set [9] was “Metabolite_Detected” throughout. This compound also registered a solubility in data set [3] of 35 µg/mL (≈ 73.6 µM). Also, the result in the data set on Rattus norvegicus was Active. Besides, the concentration for a half-maximal effect (EC50) (on RXR alpha/PPAR gamma; in data set [5]) was greater than 10 µM each time. In addition, the CLH in [4] was determined as 0.022 h⁻¹. Moreover, the Emax came to 1% in data set [7] and 8% in data set [8].
For `CC#C[C@@H](CC(=O)O)c1ccc(OCc2ccc(CN3CCC4(C=Cc5ccccc54)CC3)s2)cc1`, the Drug metabolism entry in data set [2] and in [9] was “Metabolite_Detected” throughout.
In the case of `CC#C[C@@H](CC(=O)O)c1ccc(OCc2ccc(CN3CCC4(CCc5ccccc54)CC3)s2)cc1`, in data set [1], the “inhibition (INH)” value is listed as “Not Active”. Also, the Drug metabolism entry in [2], in [6] and in data set [9] was “Metabolite_Detected” throughout. Also, the solubility in [3] turned out to be 6 µg/mL (≈ 12 µM). The result in the data set with Rattus norvegicus was Active. The EC50 (at RXR alpha/PPAR gamma; in data set [5]) was greater than 10 µM in each case. Also, in [4], the CLH is 0.288 h⁻¹. Moreover, the Emax in data set [7] turned out to be 2%; in data set [8], 15%.
